Screens as filed in PubChem BioAssay.
AHR act: AHR activators, primary screen, cell-based, luminescence, luciferase reporter, human | Aryl hydrocarbon receptor (Homo sapiens), P35869 | AHR-responsive luciferase reporter cells | activation, % at 5 µM | hit rate 2.5% among 320,000 | AID 2796, 2010; in the data active = activation above about 47%
PolyA inhibitor: polyadenylation inhibitors in yeast reporter cells, primary screen, luminescence, S. cerevisiae | activity score, % at 12 µM | hit rate 0.02% among 300,000 | AID 1875, 2009 | S. cerevisiae SKY197-pL101 polyadenylation reporter, beta-gal luminescence; efflux-impaired pdr1/pdr3 knockout yeast; score 100 = 6 SD above DMSO;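 active = lowest replicate activity score at least 50, where 100 means six control SD above control mean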;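 also: yeast exposed to compound for 9 h at 30 °C; higher score means more reporter readthrough which indicates perturbed polyadenylation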
A3G deaminase: APOBEC3G DNA deaminase inhibitors, primary screen, biochemical, fluorescence, single-stranded DNA substrate, uHTS; inhibition, % at 20 µM; hit rate 0.28% among 330,000; DNA dC->dU-editing enzyme APOBEC-3G (Homo sapiens), Q9HC16; recombinant A3G, ssDNA deamination FAM/TAMRA fluorescence;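 active = inhibition of at least 40% at 20 µM, with no more than 30% in the related APOBEC3A deaminase screen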
Target sequence (Q9HC16 whole entry, looked up): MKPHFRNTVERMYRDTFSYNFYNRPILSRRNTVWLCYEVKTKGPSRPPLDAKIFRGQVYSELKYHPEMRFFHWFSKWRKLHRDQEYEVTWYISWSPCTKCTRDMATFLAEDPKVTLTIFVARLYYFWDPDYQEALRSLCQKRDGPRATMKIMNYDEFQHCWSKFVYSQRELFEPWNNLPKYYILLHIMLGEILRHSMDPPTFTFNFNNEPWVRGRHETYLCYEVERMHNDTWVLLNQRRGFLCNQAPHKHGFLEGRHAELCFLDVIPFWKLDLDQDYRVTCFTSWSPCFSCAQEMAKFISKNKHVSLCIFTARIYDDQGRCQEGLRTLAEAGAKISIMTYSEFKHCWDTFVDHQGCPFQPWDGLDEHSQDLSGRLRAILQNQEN
Arr AP2 block: inhibitors of beta-arrestin/AP2 binding, primary screen, biochemical, GPCR trafficking, flow cytometry; FITC-arrestin peptide / GST-AP2 beads; AP2 beta2 appendage carries R879A mutation; inhibition, % at 10 µM; hit rate 0.31% among 340,000; beta-arrestin 1 C-terminal peptide binding to AP2 beta2-adaptin appendage (human);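 active = inhibition above a set limit, near 3 SD of compounds lacking own fluorescence, cut at about 54% in these data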
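system = GST-tagged AP2 beta2-adaptin appendage (R879A) on 4 µm glutathione beads | reagent = FITC-labelled arrestin peptide probe, 50 nM final | schedule = compound with beads 12 min RT, then probe 1 h RT | signal = HyperCyt-sampled flow cytometry, FL1 channel, ex 488/em 535 nm | read-out = percent response from loss of bead-bound FITC fluorescence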
UCH37 inh: inhibitors of human UCH37 deubiquitinase, primary screen, biochemical, Ub-AMC cleavage, fluorescence; hit rate 0.33% among 330,000; inhibition, % (test concentration not listed); purified proteasome/UCH37; Ubiquitin carboxyl-terminal hydrolase isozyme L5 (Homo sapiens), Q9Y5K5;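 active = mean inhibition over replicate wells above about 20%, limit read from the data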
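Material: Human UCH37 enzyme supplied as purified proteasome complex | Schedule: 30 min compound-proteasome preincubation then 25 min substrate reaction, room temperature | Detection: AMC fluorescence from Ub-AMC cleavage, excitation 355 nm, emission 460 nm | Benchmarks: Wells without proteasome as full block, compound-free enzyme plus substrate as uninhibited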
APOBEC3A inh: APOBEC3A ssDNA deaminase inhibitors, primary screen, selectivity assay for APOBEC3G inhibitor project, biochemical, FAM/TAMRA oligo cleavage fluorescence; AID 493011, 2011; DNA dC->dU-editing enzyme APOBEC-3A (Homo sapiens), P31941; recombinant A3A, FAM/TAMRA ssDNA deamination fluorescence; hit rate 0.41% among 330,000; inhibition, % at 20 µM;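 active = at least 40% inhibition at 20 µM here, with at most 30% in a related deaminase screen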
Target sequence (P31941 whole entry, looked up): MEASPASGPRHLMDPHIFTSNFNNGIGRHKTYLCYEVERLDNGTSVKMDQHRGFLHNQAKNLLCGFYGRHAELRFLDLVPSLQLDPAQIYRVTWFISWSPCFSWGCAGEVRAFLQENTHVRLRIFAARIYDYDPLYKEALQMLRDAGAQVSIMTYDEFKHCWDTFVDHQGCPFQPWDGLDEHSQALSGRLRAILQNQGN
Large screens that a line does not name were inactive. Hits are enriched below; roughly 3.4% of the tested compounds scored in any of these assays.

CC(=NO)C(C)(C)Nc1cccc(Br)c1	none (no result: AHR act, PolyA inhibitor, A3G deaminase, Arr AP2 block, APOBEC3A inh)
CCn1c(SCC(=O)N2CCN(c3ccccc3)CC2)nc2c([nH]c3ccccc32)c1=O	AHR act 54
COC(=O)COc1ccccc1/C=C1/NC(=O)NC1=O	none
O=C(CN1CCN(S(=O)(=O)c2ccc(Br)cc2)CC1)NN=Cc1ccc(Cl)c([N+](=O)[O-])c1	none (no result: AHR act, PolyA inhibitor, A3G deaminase, Arr AP2 block, APOBEC3A inh)
Cc1[nH]c2ccccc2c1C=NNC(=O)CNC(=O)c1ccco1	none (no result: AHR act, PolyA inhibitor, A3G deaminase, Arr AP2 block, APOBEC3A inh)
COc1ccccc1C=NN(C(C)=O)c1nc(-c2ccc(F)cc2)cs1	none (no result: AHR act, PolyA inhibitor, A3G deaminase, Arr AP2 block, APOBEC3A inh)
CCCn1c(=N)c(C#N)cc2c(=O)n3ccccc3nc21	AHR act 84.6 (no result: UCH37 inh)
C/C(=N\OC(=O)NC(C)C)c1sc(-c2ccccc2)nc1C	none (no result: UCH37 inh)
CCOc1ccccc1NC(=O)c1csc(C)c1C	AHR act 71
CC(=NNC(=O)NC1CCCCC1)c1ccco1	none (no result: AHR act, PolyA inhibitor, A3G deaminase, Arr AP2 block, APOBEC3A inh)
Cc1cnc(NC(=O)c2ccc(OCC3CCCO3)cc2)s1 (stereo not drawn)	none
Cc1ccc(S(=O)(=O)CCSc2cccc(C(=O)Nc3ccccc3C(=O)O)c2)cc1	UCH37 inh 25
c1ccc(-n2ncc3c(N4CCN(CCOc5cccc6ccccc56)CC4)ncnc32)cc1	AHR act 49.1
COc1ccc(C#Cc2c(-c3ccc(OC)cc3)oc3ccc(-c4ccc(OC)cc4)cc23)cc1	none
CC(=NNC(=O)c1ccc(C(C)(C)C)cc1)c1cccnc1	none (no result: AHR act, PolyA inhibitor, A3G deaminase, Arr AP2 block, APOBEC3A inh)
CC(=O)c1ccc(Nc2cc(C)nc3c(C)cccc23)cc1	AHR act 49
Cc1cc(NC(=O)c2ccc3nccnc3c2)ccc1Br	AHR act 63.9 (no result: PolyA inhibitor)
Cc1cc(O)c(C=NNc2cccc(Cl)c2)c(=O)o1	none (no result: AHR act, PolyA inhibitor, A3G deaminase, Arr AP2 block, APOBEC3A inh)
Cc1ccc(C=NNC(=O)c2cc(C)oc2C)o1	none (no result: AHR act, PolyA inhibitor, A3G deaminase, Arr AP2 block, APOBEC3A inh)
COc1ccc(-c2nnc(Nc3nc4c(OC)cccc4s3)o2)cc1	AHR act 75 (no result: A3G deaminase, APOBEC3A inh)
CCOc1ccccc1NC(=O)c1ccc(C(=O)Nc2ccccc2OCC)nc1	AHR act 72
C=CCn1cccc(C(=O)Nc2ccc(Cl)cc2)c1=O	AHR act 51
Cc1ccsc1C=NNC(=O)c1cccnc1	none (no result: AHR act, PolyA inhibitor, A3G deaminase, Arr AP2 block, APOBEC3A inh)
CCN(CC)CCNC(=O)c1cc2c(-c3cccc(OC)c3)nn(C)c2s1	AHR act 47.8
N#Cc1nc(COc2cccc(Cl)c2)oc1NCc1ccco1	AHR act 63.0
Cn1c(SCC(=O)NCc2ccc3c(c2)OCO3)ncc(C(=O)Nc2ccc(F)cc2)c1=O	AHR act 49
O=C(COc1ccccc1)Nc1cccc(-c2nc3ccccc3[nH]2)c1	AHR act 79.2
O=c1c2ccccc2nc(/C=C/c2cccc([N+](=O)[O-])c2)n1CCCO	none
Cc1[nH]c2ccccc2c1/C=C/c1nc2ccccc2c(=O)n1CCO	AHR act 52.1
CCc1ccc(C=c2sc(=CC(=O)C(C)(C)C)[nH]c2=O)cc1	none (no result: AHR act, PolyA inhibitor, A3G deaminase, Arr AP2 block, APOBEC3A inh)
CCCC(=O)N/C(N)=N/c1nc(C)c2ccccc2n1	AHR act 59.7
COc1cc(C=NNc2ccc([N+](=O)[O-])cc2)ccc1OCC(=O)Nc1ccc(C)c(C)c1	none (no result: AHR act, PolyA inhibitor, A3G deaminase, Arr AP2 block, APOBEC3A inh)
CCCn1c(-c2ccc(OC)cc2)nc2ccccc21	none
CNS(=O)(=O)c1cccc(C(=O)OC2CCOC2=O)c1 (stereo not drawn)	none
CCC(C)Sc1cc(C(F)(F)F)c(C(=O)Nc2ccc(Cl)cc2)cn1 (stereo not drawn)	AHR act 59
O=C(Nc1ccc(Br)c(C(F)(F)F)c1)c1ccc(C(F)(F)F)cc1	none
CC(CC(=O)NC(C)(C)C)=NNC(N)=S	none (no result: AHR act, PolyA inhibitor, A3G deaminase, Arr AP2 block, APOBEC3A inh)
CSc1c2c(nc3ncnn13)CCC2	none
c1ccc(-c2ccc(C(c3ccccc3)n3ccnc3)cc2)cc1 (stereo not drawn)	AHR act 48 (no result: A3G deaminase, APOBEC3A inh)
CCN(CC)C(=O)Oc1ccc2c(c1)O/C(=C\c1ccco1)C2=O	PolyA inhibitor 59
Cc1cccc(NC(=S)/N=C(\N)Nc2nc(C)c3ccc(C)cc3n2)c1	AHR act 57
CCC(=O)NC(=S)Nc1ccc(OC)cc1OC	AHR act 70
O=C(CN1CCN(S(=O)(=O)c2ccc(Br)cc2)CC1)NN=Cc1cccnc1	none (no result: AHR act, PolyA inhibitor, A3G deaminase, Arr AP2 block, APOBEC3A inh)
